Drawing on ChEMBL document CHEMBL1133633, “Anti-Helicobacter pylori agents. 4. 2-(Substituted guanidino)-4-phenylthiazoles and some structurally rigid derivatives” (2000), this text covers MIC and Inhibition for 19 compounds.

As a reminder, the Inhibition is how much of the control response was suppressed. Low readings indicate little suppression, high ones strong suppression.

Converted amounts (≈) assume the structure as drawn. Bounds are passed on as bounds.

Assay [1] concerns Helicobacter pylori. As to the kind of experiment: The lowest drug concentration that inhibited macroscopic colonial growth against Helicobacter pylori; value ranges from 0.2-0.78. The format is functional. A digest of the protocol:
(§1)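 Agar dilution. Strains were precultured 3 days at 37 °C on Brucella agar with 3% horse serum and 2% starch, then suspended in buffered saline to McFarland No. 1. A 10²-fold dilution was spotted by multipoint replicator onto Brucella agar with 7% lysed horse blood carrying serial 2-fold drug dilutions. Plates were incubated 3 days at 37 °C under 10% CO₂. MIC is the lowest concentration preventing macroscopic colonial growth. Mean and range come from 10 strains: 8001, 8003, 8004, 8007, 8008, 8009, 8011, 9005, FP1530 and FP1532.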

The species named for assay [2] is Cavia porcellus. Description: Inhibition of histamine stimulated chronotropic response in isolated guinea pig right atrium (1x 10e-6 g/mL). Format: functional, Cardiac atrium. A digest of the protocol: (§2)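 Guinea pig right atrial strip, under 0.3-0.6 g initial tension in Tyrode solution at 30 °C, gassed with 95% O₂-5% CO₂; beating rate recorded by transducer. Histamine hydrochloride (1 × 10^-6 g/mL) raised rate. Test compound (1 × 10^-6 g/mL) was added 30 min after histamine washout. Percent inhibition compares histamine-induced rate increases before and 30 min after dosing.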

Assay [3] deals with Rattus norvegicus. As to the kind of experiment: Inhibition of histamine stimulated gastric acid secretion in lumen perfused stomach of anesthetized rat (1 mg/kg iv). Format: functional. The method, boiled down:
(§3)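 Male Sprague-Dawley rats (~250 g), fasted 24 h, anesthetized with urethane 1.25 g/kg ip. The opened stomach was lumen-perfused with saline, and the perfusate was titrated with 25 mM NaOH by autotitrator. Inhibition of histamine-stimulated acid output was measured after 1 mg/kg iv dosing; n = 2.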

In assay [4] the test system is Helicobacter pylori. As to the kind of experiment: The lowest drug concentration that inhibited macroscopic colonial growth against Helicobacter pylori;value ranges from 6.25-50. The format is functional. A digest of the protocol: as §1
Assay [5] concerns Helicobacter pylori. Description: The lowest drug concentration that inhibited macroscopic colonial growth against Helicobacter pylori; Value ranges from 3.13-12.5. Format: functional. A digest of the protocol:
as §1

The subject of assay [6] is Helicobacter pylori. Description: The lowest drug concentration that inhibited macroscopic colonial growth against Helicobacter pylori; Value ranges from 12.5-100. Format: functional. A digest of the protocol:
as §1

The subject of assay [7] is Helicobacter pylori. Description: The lowest drug concentration that inhibited macroscopic colonial growth against Helicobacter pylori; value ranges from 1.56-3.13. Format: functional. The method, boiled down:
as §1

Assay [8] has as its system Helicobacter pylori. As to the kind of experiment: The lowest drug concentration that inhibited macroscopic colonial growth against Helicobacter pylori; value ranges from 0.39-0.78. Format: functional. A digest of the protocol:
as §1

Assay [9] deals with Rattus norvegicus. As to the kind of experiment: Inhibition of histamine stimulated gastric acid secretion in lumen perfused stomach of anesthetized rats (1 mg/kg iv). Format: functional. The method, boiled down:
as §3

The species entered for assay [10] is Cavia porcellus. Description: Inhibition of histamine stimulated chronotropic response in isolated guinea pig right atrium (1*10e-6 g/mL). Format: functional, Cardiac atrium. The method, boiled down: as §2
The test system of assay [11] is Helicobacter pylori. As to the kind of experiment: The lowest drug concentration that inhibited macroscopic colonial growth against Helicobacter pylori. The format is functional. A digest of the protocol:
as §1

The test system of assay [12] is Neisseria gonorrhoeae. Description: Antimicrobial activity was measured against Neisseria gonorrhoeae organism. The format is functional.
The subject of assay [13] is Bacteroides fragilis. As to the kind of experiment: Antimicrobial activity was measured against Bacteroides fragilis. Format: functional, organism-based.
The test system of assay [14] is Neisseria meningitidis. Description: Antimicrobial activity was measured against Neisseria meningitidis organism. The format is functional.
Assay [15] deals with Clostridioides difficile. Description: Antimicrobial activity was measured against Clostridium difficile organism. The format is functional.
Assay [16] concerns Campylobacter jejuni. Description: Antimicrobial activity was measured against Campylobacter jejuni organism. The format is functional.
The test system of assay [17] is Helicobacter pylori. Description: Determined the lowest drug concentration that inhibited macroscopic colonial growth against Helicobacter pylori. Format: functional. A digest of the protocol:
as §1

The test system of assay [18] is Helicobacter pylori. Description: Antimicrobial activity was measured against Helicobacter pylori organism. The format is functional, organism-based. The method, boiled down:
as §1

Assay [19] deals with Clostridium perfringens. As to the kind of experiment: Antimicrobial activity was measured against Clostridium perfringens organism. The format is functional.
Assay [20] concerns Clostridioides difficile. As to the kind of experiment: Antimicrobial activity was measured against Clostridium difficile organism; Value ranges from 0.1-0.39. Format: functional.
Assay [21] deals with Bacteroides fragilis. Description: Antimicrobial activity was measured against B. fragilis range; Value ranges from 0.39-0.78. Format: functional.
The subject of assay [22] is Helicobacter pylori. As to the kind of experiment: The lowest drug concentration that inhibited macroscopic colonial growth against Helicobacter pylori; Value ranges from 1.56-25. The format is functional. The method, boiled down: as §1
For assay [23], the system named is Clostridium perfringens. Description: Antimicrobial activity was measured against Clostridium perfringens organism; Value ranges from 0.78-3.13. The format is functional.
Assay [24] has as its system Campylobacter jejuni. As to the kind of experiment: Antimicrobial activity was measured against Campylobacter jejuni organism; Value ranges from 0.78-100. Format: functional.
For assay [25], the system named is Helicobacter pylori. As to the kind of experiment: microbe, parasite or virus in culture.
Assay [26] relates to Campylobacter jejuni. As to the kind of experiment: Antimicrobial activity was measured against Campylobacter jejuni organism. range is between is(12.5-50). The format is functional.
Assay [27] concerns Helicobacter pylori. As to the kind of experiment: The lowest drug concentration that inhibited macroscopic colonial growth against Helicobacter pylori; value ranges from 0.0030-0.05. Format: functional. The method, boiled down: as §1
Assay [28] has as its system Bacteroides fragilis. As to the kind of experiment: Antimicrobial activity was measured against Bacteroides fragilis organism. The format is functional.
For assay [29], the system named is Helicobacter pylori. Description: The lowest drug concentration that inhibited macroscopic colonial growth against Helicobacter pylori; Value ranges from 6.25-50. Format: functional. A digest of the protocol: as §1
For assay [30], the system named is Clostridioides difficile. Description: Antimicrobial activity was measured against Clostridium difficile organism; range is between (0.1-0.78). The format is functional.
In assay [31] the test system is Helicobacter pylori. As to the kind of experiment: The lowest drug concentration that inhibited macroscopic colonial growth against Helicobacter pylori; value range is between 0.0063-0.1. Format: functional. A digest of the protocol: as §1
In assay [32] the test system is Neisseria gonorrhoeae. As to the kind of experiment: Antimicrobial activity was measured against Neisseria gonorrhoeae organism; range is between (0.39-100). Format: functional.
In assay [33] the test system is Clostridium perfringens. Description: Antimicrobial activity was measured against Clostridium perfringens organism; range is between (0.025-0.05). The format is functional.
Assay [34] concerns Bacteroides fragilis. Description: Antimicrobial activity was measured against B. fragilis; range is between (0.2-12.5). Format: functional.
In assay [35] the test system is Campylobacter jejuni. As to the kind of experiment: Antimicrobial activity was measured against Campylobacter jejuni organism; range is between ( 0.39-6.25). Format: functional.
For assay [36], the system named is Neisseria meningitidis. As to the kind of experiment: Antimicrobial activity was measured against Neisseria meningitidis organism; range is between (0.05-0.1). The format is functional.
The test system of assay [37] is Helicobacter pylori. As to the kind of experiment: The lowest drug concentration that inhibited macroscopic colonial growth against Helicobacter pylori; value ranges from 0.0125-0.1. Format: functional. The method, boiled down:
as §1

On to `CC(=O)NCc1cccc(-c2csc(NC(=N)NCCCc3ccccc3)n2)c1`, for which the MIC with Helicobacter pylori [1] stood at 0.39 µg/mL (≈ 0.957 µM). Besides, the Inhibition in the assay listed under Cavia porcellus [2] stood at 35%; with Rattus norvegicus [3] it was 57%.
In the case of `CC(=O)NCc1cccc(-c2csc(NC(=N)NCCc3c[nH]cn3)n2)c1`, the MIC against Helicobacter pylori [4] was 27 µg/mL (≈ 70.4 µM).
`CCCC/N=C(\N)Nc1nc2c(s1)CCOc1ccc(CNC(C)=O)cc1-2`: in the assay with Helicobacter pylori [5], the MIC came to 7.7 µg/mL (≈ 19.9 µM).
In the assay on Helicobacter pylori [6], `CC(=O)NCc1ccc2c(c1)-c1nc(N=C(N)N)sc1CCO2` returned an MIC of 50 µg/mL (≈ 151 µM).
Regarding `CC(=O)NCc1cccc(-c2csc(NC(=N)NCCC(c3ccccc3)c3ccccc3)n2)c1`, in the assay with Helicobacter pylori [7], the MIC was found to be 2.5 µg/mL (≈ 5.17 µM).
In turn, `CC(=O)NCc1cccc(-c2csc(NC(=N)NCCOc3ccccc3)n2)c1` showed an MIC in the assay on Helicobacter pylori [8] of 0.49 µg/mL (≈ 1.2 µM). For the same compound, the Inhibition in the assay on Rattus norvegicus [9] is on record as 18%; in the assay filed under Cavia porcellus [10] it was 52%.
`C/N=C(\N)Nc1nc(-c2cccc(CNC(C)=O)c2)cs1`: the MIC against Helicobacter pylori [11] worked out at 14.4 µg/mL (≈ 47.5 µM).
For `CC(=O)NCc1cccc(-c2csc(NC(=N)NCCc3ccccn3)n2)c1`, in the assay with Helicobacter pylori [8], the MIC was found to be 0.49 µg/mL (≈ 1.24 µM). The Inhibition in the assay on Rattus norvegicus [9] is on record as 14%; in the assay filed under Cavia porcellus [10] it was 39%.
In the case of “(2,5-Dihydroxy-4,7-dioxo-[1,3,2]dioxabismepan-5-yl)-acetic acid”, the MIC against Neisseria gonorrhoeae [12] turned out to be 4.7 µg/mL; against Bacteroides fragilis [13], 50 µg/mL; in the assay with Neisseria meningitidis [14] it was 12.5 µg/mL; in the assay with Clostridioides difficile [15] it was 50 µg/mL; with Campylobacter jejuni [16] it was 7.4 µg/mL; in the assay with Helicobacter pylori [17] it was 18 µg/mL. The MIC against Helicobacter pylori [18] was 8.7 µg/mL; with Clostridium perfringens [19], greater than 100 µg/mL.
As to `Cc1ncc([N+](=O)[O-])n1CCO` [METRONIDAZOLE], the MIC is greater than 100 µg/mL against Neisseria gonorrhoeae [12]; 0.2 µg/mL (≈ 1.17 µM) in the assay with Clostridioides difficile [20]; greater than 100 µg/mL in the assay with Neisseria meningitidis [14]; 0.59 µg/mL (≈ 3.45 µM) with Bacteroides fragilis [21]; 5.4 µg/mL (≈ 31.6 µM) in the assay with Helicobacter pylori [22]; 1.75 µg/mL (≈ 10.2 µM) in the assay with Clostridium perfringens [23]. In the assay on Campylobacter jejuni [24], this compound displayed an MIC of 30 µg/mL (≈ 175 µM).
As to `CN/C(=N\CCSCc1nc[nH]c1C)NC#N` [CIMETIDINE], the MIC in the assay with Helicobacter pylori [25] came out at 1130 µg/mL (≈ 4480 µM). Moreover, the Inhibition is listed as 53% in the assay with Rattus norvegicus [9] and 43% in the assay filed under Cavia porcellus [10].
`CC(=O)NCc1cccc2c1OCCc1sc(N=C(N)N)nc1-2` showed an MIC in the assay on Helicobacter pylori [11] greater than 100 µg/mL.
In the assay on Helicobacter pylori [1], `CC(=O)NCc1cccc(-c2csc(NC(=N)Nc3ccccc3)n2)c1` yielded an MIC of 0.52 µg/mL (≈ 1.42 µM). Moreover, the figures for the Inhibition in the assay on Rattus norvegicus [9] and in the assay filed under Cavia porcellus [10] were 24% and 23%, respectively.
As for `COc1ccccc1CC/N=C(\N)Nc1nc(-c2cccc(CNC(C)=O)c2)cs1`, the MIC is greater than 100 µg/mL with Neisseria gonorrhoeae [12]; greater than 100 µg/mL in the assay with Neisseria meningitidis [14]; 20.5 µg/mL (≈ 48.4 µM) against Campylobacter jejuni [26]; 0.017 µg/mL (≈ 0.0401 µM) with Helicobacter pylori [27]; greater than 100 µg/mL in the assay on Clostridioides difficile [15]; greater than 100 µg/mL with Clostridium perfringens [19]. Moreover, in the assay on Bacteroides fragilis [28], the MIC is greater than 100 µg/mL. Also, the Inhibition is 58% with Rattus norvegicus [9] and 72% in the assay listed under Cavia porcellus [10].
As for `CC[C@H]1OC(=O)[C@H](C)[C@@H](O[C@H]2C[C@@](C)(OC)[C@@H](O)[C@H](C)O2)[C@H](C)[C@@H](O[C@@H]2O[C@H](C)C[C@H](N(C)C)[C@H]2O)[C@](C)(OC)C[C@@H](C)C(=O)[C@H](C)[C@@H](O)[C@]1(C)O` [CLARITHROMYCIN], the MIC against Helicobacter pylori [17] worked out at 0.057 µg/mL (≈ 0.0762 µM).
`CCCC/N=C(\N)Nc1nc2c(s1)CSc1ccc(CNC(C)=O)cc1-2` had an MIC in the assay on Helicobacter pylori [29] of 22 µg/mL (≈ 56.5 µM).
Consider `CC(=O)NCc1ccc(-c2csc(N=C(N)N)n2)cc1`, for which the MIC with Helicobacter pylori [11] is greater than 100 µg/mL.
As for `CC1(C)S[C@@H]2[C@H](NC(=O)[C@H](N)c3ccc(O)cc3)C(=O)N2[C@H]1C(=O)O` [AMOXICILLIN], the MIC in the assay with Clostridioides difficile [30] was found to be 0.28 µg/mL (≈ 0.766 µM); in the assay on Helicobacter pylori [31], 0.021 µg/mL (≈ 0.0575 µM); in the assay with Neisseria gonorrhoeae [32], 7.7 µg/mL (≈ 21.1 µM); with Clostridium perfringens [33], 0.027 µg/mL (≈ 0.0739 µM); in the assay on Bacteroides fragilis [34] it was 2.1 µg/mL (≈ 5.75 µM); in the assay with Campylobacter jejuni [35], 2.2 µg/mL (≈ 6.02 µM). Besides, the MIC in the assay with Neisseria meningitidis [36] was 0.056 µg/mL (≈ 0.153 µM).
For the compound `CC(=O)NCc1cccc(-c2csc(NC(=N)NCCc3ccccc3)n2)c1`, the MIC with Helicobacter pylori [37] came to 0.037 µg/mL (≈ 0.094 µM). Moreover, the values for the Inhibition in the assay with Rattus norvegicus [9] and in the assay listed under Cavia porcellus [10] were 59% and 65%, respectively.
